From PubChem
Lmaj promast – Leishmania major promastigote growth inhibition, primary screen; Leishmania major promastigotes, resazurin fluorescence viability; inhibition, % at 10 µM; hit rate 9% among 200,000; AID 1063, 2008; in the data active = inhibition above about 50%;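 also: promastigotes grown with compound for 44 hours at 28 °C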
CHOP UPR activ – activators of apoptotic CHOP UPR arm, primary screen, cell-based, CHO-CHOP luciferase reporter, luminescence, uHTS. UPR activation; percent of tunicamycin response over DMSO baseline. activation, % at 10 µM. hit rate 0.34% among 330,000. AID 449763, 2010;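 active = at 10 µM dose, activation of 40% or more, normalized to positive control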;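 also: 100% = tunicamycin at 10 µg/mL and 0% = DMSO alone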
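Dosing – one dose, 10 µM in 0.5% DMSO · System – CHO-CHOP cells, stable luciferase reporter of PERK-eIF2a-CHOP signalling · Input – 500 cells/well · Control set – tunicamycin 10 µg/mL final as positive, DMSO-only wells as negative · Timing – 6 h compound treatment, 37 °C · Measure – % activation vs tunicamycin · Technique – luminescence read with Steady-Glo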
UPR XBP1 act – activators of adaptive XBP1 UPR arm, primary screen, cell-based, CHO-XBP1 luciferase reporter, luminescence, uHTS. IRE1-XBP1 UPR activation; percent of tunicamycin response, DMSO as zero. activation, % at 20 µM. hit rate 0.33% among 330,000. AID 463104, 2010;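 active = versus positive control, 20 µM dose yields 30% or more activation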;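 also: 100% = tunicamycin at 10 µg/mL and 0% = DMSO only wells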
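incubation = overnight seeding at 37 °C, 6 h compound treatment at 37 °C | assay system = CHO-XBP1 cells stably carrying IRE1-XBP1-driven luciferase reporter | input = 1000 cells per well | detection = luciferase luminescence | dosing = single point, 20 µM final compound, 1% DMSO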
Dynein transport – inhibitors of GR-EGFP nuclear translocation, primary screen, dynein cargo transport inhibitor project, imaging, high-content, 3617.4 mouse cells; test concentration mostly 20 µM; stimulated with dexamethasone, 1 µM; hits give low values; z-score, hits read low; hit rate 0.47% among 220,000;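 active = plate z-score of nuclear minus cytoplasmic receptor signal below a set negative limit, without overly bright fluorescence or cell loss, cut at about -3.5 in these data, passing the limit was not always enough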;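 also: z-score of nuclear minus cytoplasmic ring GR-EGFP intensity difference per well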
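Buffer or medium – tet-free medium with charcoal-stripped serum · Signal – automated 10x imaging of fixed Hoechst-stained cells · Also added – dexamethasone agonist, 1.0 µM final, for 30 min · Incubation – induction 48 h, compound 1 h, agonist 30 min · Read-out – GR-EGFP nuclear translocation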
T cruzi repl – inhibitors of intracellular T. cruzi growth, primary screen, luminescence, NIH3T3 host cells | T. cruzi beta-gal in NIH3T3, 90 h | inhibition, % (no concentration beside the values) | hit rate 1.4% among 300,000;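 active = mean inhibition across valid replicates above about 55%, limit read from the data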;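 also: signal also drops with host cell toxicity which is not excluded here; 0% = plate median of DMSO wells and 100% = zero luminescence signal; higher percent means less beta-gal luminescence so fewer parasites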
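Assay system: NIH/3T3 fibroblasts plus reporter T. cruzi. Amount: NIH/3T3 cells, 5,000 per well. Buffer or medium: DMEM, 2% fetal bovine serum. Doses: compound pinned at 50 nL/well, DMSO. Schedule: ≥90 h infection period, 3 h prior cell attachment. Signal: luminescent β-galactosidase signal after 60 min lysis. Read-out: parasite load inhibition, %.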
CHOP inh – inhibitors of CHOP promoter induction, primary screen, cell-based, unfolded protein response, luciferase reporter; inhibition, % at 10 µM; hit rate 3.8% among 220,000; AID 2732, 2010; CHO-K1 CHOP-promoter luciferase, tunicamycin-induced, 15-18 h;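 active = compounds that reduced the stress-induced luciferase reporter signal by more than about 70% of percent inhibition, limit read from the data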;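 also: 0% = tunicamycin plus vehicle and 100% = wells without tunicamycin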
Active calls of the source: *; . = no result given. This is one part of a sample in which hits are shown more often than they occur.

SMILES	Lmaj promast	CHOP UPR activ	UPR XBP1 act	Dynein transport	T cruzi repl	CHOP inh
COc1ccccc1NS(=O)(=O)c1cccc(NC(=O)NCCCl)c1	.	0	-1	-0.31	-2	15
CCOc1ccc(NC(=S)N(Cc2ccc(Cl)cc2)Cc2ccco2)cc1	34	0	-3	0.036	19	3
CCN1CCN(C(CNS(=O)(=O)c2cccs2)c2cccnc2)CC1 (configuration not stated)	.	0	0	-2	10	-13
CC1(C)Oc2ccc3ccc(=O)oc3c2C(N2CCCCC2)C1O (configuration not stated)	-1	-3	1	-0.54	-30	-6
CCOC(=O)C1=C(COc2ccc(C)cc2)NC(=O)NC1c1cc(C)ccc1C (configuration not stated)	1	1	5	-0.41	-14	90*
CCOc1ccc(OCc2cccc(C(=O)Nc3ccc(CN4CCCCC4)cc3)c2)cc1	96*	-1	-7	-0.37	26	61
COc1cccc(-n2nnnc2SCC(=O)Nc2nc3c(s2)CCCC3)c1	16	0	11	-0.73	17	9
COc1ccc(-c2c(C(C)=O)c(C)nc3sc4c(=N)n(N)cnc4c23)cc1	62*	-2	2	-0.55	20	-8
COc1ccc(N2CCN(C(=O)CSc3nnc4n3C(C)(C)Cc3ccccc3-4)CC2)cc1	25	-1	-2	-0.59	36	31
NS(=O)(=O)c1ccc(CCNC(=O)Cc2cccs2)cc1	.	1	-5	.	-3	.
Cc1ccc(C2(c3noc(CN4CCC(c5ccncc5)CC4)n3)CCCC2)cc1	51*	-1	4	1.4	49	43
COC(=O)c1cc(NC(=O)CN(C)C2CCS(=O)(=O)C2)cc(C(=O)OC)c1 (configuration not stated)	.	-2	0	.	.	.
O=C(CN1C(=O)NC2(CCCC2)C1=O)Nc1nc(-c2ccccc2)cs1	.	0	-1	.	1	.
COc1ccc2cc3c(N)nn(C(=O)Cc4c[nH]c5ccccc45)c3nc2c1	.	-4	-3	-0.84	7	79*
Cc1cc(OCCn2ccnc2)cc(C)c1Cl	.	1	-1	.	51	.
CS(=O)(=O)Nc1cccc2[nH]ncc12	2	-1	-3	-1	7	10
O=C(Cn1c(COc2ccccc2)nc2ccccc21)Nc1cccc(Cl)c1	-4	1	6	-0.65	3	78*
COc1ccc2cc3c(N)nn(C(=O)c4cccc(F)c4)c3nc2c1	.	0	3	0.98	4	37
COc1ccccc1NC(=O)Cn1nnc(-c2ccccc2NC(=O)c2cc3ccccc3oc2=O)n1	101*	12	21	0.13	-1	-53
COc1ccc(NC(=O)CN(C)S(=O)(=O)c2ccc(Cl)cc2)cc1Cl	4	1	-1	0.96	25	16
Cc1ccc(-n2nc(C(=O)N3CCOCC3)cc2-c2ccc(Cl)cc2)cc1	31	1	-7	-0.16	4	46
CCOc1ccc(-c2nnn(CC(=O)NCc3ccc(F)cc3)n2)cc1OCC	-4	-1	-4	-0.21	-3	81*
COc1ccccc1NC1=C(N2CCCCC2)C(=O)c2ccccc2C1=O	100*	0	0	0.43	62*	-9
O=S(=O)(Nc1cccc(-n2cnnn2)c1)c1ccccc1C(F)(F)F	.	1	-4	.	-10	.
COc1ccccc1NC(=O)c1cc2cc(Br)ccc2cc1O	.	.	.	-0.39	0	88*
SMILES	Lmaj promast	CHOP UPR activ	UPR XBP1 act	Dynein transport	T cruzi repl	CHOP inh
CCN(CC(=O)NCc1ccc(Cl)cc1)C(=O)C1CCN(S(=O)(=O)c2ccc(OC)c(OC)c2)CC1	.	-1	-3	.	12	.
Cc1cc(NS(=O)(=O)c2ccc(NC(=O)c3cnc(Cl)c(Cl)c3)cc2)nc(C)n1	.	-1	-1	.	.	.
O=C(CSc1ncnc2c1oc1ccccc12)Nc1nc2ccccc2s1	-4	0	5	-0.44	-7	48
CCOC(=O)c1c(-c2ccc(-c3ccccc3)cc2)csc1NC(=O)CCN1CCOCC1	98*	.	.	0.29	13	34
CSc1nc2ccc(NC(=O)c3ccccn3)cc2s1	.	-3	-12	.	-19	.
Cc1nc(C(=O)N/N=C/c2[nH]ncc2Br)cs1	.	2	1	0.74	-6	4
O=C(O)c1cc(S(=O)(=O)Nc2ccc(N3CCCCC3)cc2)ccc1Cl	-9	0	-2	-1	2	16
COc1ccc(COc2ccccc2C(=O)Nc2ccccn2)cc1[N+](=O)[O-]	62*	1	2	-0.27	-9	41
COc1cc(CNCCc2ccc(S(N)(=O)=O)cc2)ccc1OCC(=O)N1CCCCC1	-6	0	1	-0.43	15	3
O=C(COC(=O)C1Cc2ccccc2CN1C(=O)c1ccccc1Cl)Nc1ccc(N2CCOCC2)cc1 (configuration not stated)	77*	2	-2	-0.42	-16	0
O=C(Nc1sc2c(c1C(=O)c1ccccc1)CCCC2)c1cccnc1	33	0	4	-0.29	10	61
CCOc1ccc(/C(CC)=N/NC(=O)C2(C)CC2(Br)Br)cc1 (configuration not stated)	58*	2	3	0.43	5	53
O=C(Nc1ccc(NC(=O)c2ccc(Cl)cc2Cl)cc1)c1cccs1	.	-1	2	.	-9	.
O=C(NCc1ccco1)c1cc2cc(Br)ccc2o1	.	7	-2	.	-3	.
COc1cccc(-c2nn(-c3ccccc3)cc2/C=C\C(=O)c2cccs2)c1	65*	6	-4	3.7	25	-33
Cc1[nH]n(-c2ccccc2)c(=O)c1/C=N/NC(=O)c1ccc(O)cc1O	.	2	-1	.	-11	.
CCOc1ccccc1NC(=S)NCC1CCCO1 (configuration not stated)	51*	4	1	-0.74	-13	3
